Experimental data taken from ChEMBL document CHEMBL1148355, “Inhibition of group IVA cytosolic phospholipase A2 by novel 2-oxoamides in vitro, in cells, and in vivo” (J Med Chem, 2004).
Blank lines part the entries; values can stand above or below the compound they belong to.

What was measured:
[1] = target: T1, Cytosolic phospholipase A2 (Homo sapiens) (UniProt P47712); experiment: Mole fraction of compound in the total substrate interface required to inhibit human GIVA PLA2 by 50%
T1 sequence (whole entry): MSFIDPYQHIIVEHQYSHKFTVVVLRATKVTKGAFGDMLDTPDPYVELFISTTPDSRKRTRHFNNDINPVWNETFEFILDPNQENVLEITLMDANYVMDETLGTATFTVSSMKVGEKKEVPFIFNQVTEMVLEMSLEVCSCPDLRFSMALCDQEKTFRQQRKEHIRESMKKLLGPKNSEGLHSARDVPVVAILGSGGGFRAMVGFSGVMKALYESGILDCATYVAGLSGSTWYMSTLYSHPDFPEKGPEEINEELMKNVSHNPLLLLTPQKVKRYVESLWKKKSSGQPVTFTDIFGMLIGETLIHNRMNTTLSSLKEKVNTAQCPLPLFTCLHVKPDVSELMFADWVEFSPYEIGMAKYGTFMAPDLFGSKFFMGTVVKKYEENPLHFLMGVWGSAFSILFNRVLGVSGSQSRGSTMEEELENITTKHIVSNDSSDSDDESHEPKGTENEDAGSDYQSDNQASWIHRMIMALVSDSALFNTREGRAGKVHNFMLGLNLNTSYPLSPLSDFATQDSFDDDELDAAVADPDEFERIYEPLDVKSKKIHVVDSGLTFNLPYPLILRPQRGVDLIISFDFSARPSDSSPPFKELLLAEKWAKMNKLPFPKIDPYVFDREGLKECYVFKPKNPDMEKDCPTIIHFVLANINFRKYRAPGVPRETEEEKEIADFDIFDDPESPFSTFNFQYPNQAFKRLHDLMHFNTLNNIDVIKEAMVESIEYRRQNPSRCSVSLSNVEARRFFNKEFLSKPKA
How it was run: (§1)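 GIVA PLA2 activity measured on mixed micelles of TX-100 (400 μM), 1-palmitoyl-2-[14C]arachidonoyl PC (97 μM) and PIP2 (3 μM, 0.6 mol %). Inhibitor surface mole fraction varied within the micelles; percent inhibition calculated relative to a DMSO control. Xi(50) is the mole fraction giving 50% inhibition, obtained by a logarithmic or linear fit.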

[2] = species on record: Mus musculus; experiment: Compound was tested on P388D1 macrophage-like cell line (AA-derived products) for inhibition of the GIVA PLA2 in the long-term lipopolysaccharide; assay type: functional, organism-based
[3] = species on record: Mus musculus; experiment: Compound was tested on P388D1 macrophage-like cell line (PGE2 production) for inhibition of the GIVA PLA2 in the long-term lipopolysaccharide; assay type: functional, organism-based
How it was run: (§2)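 P388D1 murine macrophages plated at 10^6 cells/well and left to adhere overnight. Starved 1 h in 0.2% FCS medium. Compound added in DMSO (<0.5% v/v) 30 min before 100 ng/mL LPS for 18 h. Medium PGE2 measured by enzyme immunoassay and normalized to DMSO/LPS controls. IC50 taken from a logarithmic fit.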

[4] = tested on: Rattus norvegicus; experiment: Compound was tested for in vivo analgesic activity in rat; assay type: functional
[5] = tested on: Rattus norvegicus; experiment: Compound was tested for in vivo antiinflammatory activity in rat; assay type: functional, organism-based
How it was run: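 Carrageenan paw edema in Fisher 344 rats (150–200 g), both sexes. Edema induced by 0.1 mL 2% w/v carrageenan in saline, intradermal into the right footpad. Compound suspended in Tween 80/water and given ip at the same time. Rats killed at 3.5 h, injected minus uninjected paw weight taken, and % inhibition calculated vs water controls. Four concentrations tested, two groups of five; mean of two experiments.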

[6] = target: T1, Cytosolic phospholipase A2 (Homo sapiens); experiment: Percent inhibition of human GIVA PLA2 by the compound at a concentration (mole fraction) of 0.01; how it was run: as §1
[7] = target: T1, Cytosolic phospholipase A2 (Homo sapiens); experiment: Percent inhibition of human GIVA PLA2 by the compound at a concentration (mole fraction) of 0.05; how it was run: as §1
[8] = target: T1, Cytosolic phospholipase A2 (Homo sapiens); experiment: Percent inhibition of human GIVA PLA2 by the compound at a concentration (mole fraction) of 0.08; how it was run: as §1
[9] = species on record: Mus musculus; experiment: Tested on P388D1 macrophage-like cell line (AA-derived products) for inhibition of the GIVA PLA2 in the long-term lipopolysaccharide; assay type: functional, organism-based
[10] = species on record: Mus musculus; experiment: Tested on P388D1 macrophage-like cell line (PGE2 production) for inhibition of the GIVA PLA2 in the long-term lipopolysaccharide; assay type: functional, organism-based; how it was run: as §2
[11] = target: T1, Cytosolic phospholipase A2 (Homo sapiens); experiment: Percent inhibition of human GIVA PLA2 by the compound at a concentration (mole fraction) of 0.02; how it was run: as §1
[12] = in the assay text read “of 0.091” for “of 0.01”

SMILES: CCCCCCCCCCCCCC(=O)C(=O)N[C@H](CCC(=O)O)CC(C)C
X1(50) [1]: 0.017
IC50 [2]: 4.6 µM
IC50 [3]: 10 µM
Analgesic activity [4]: 69%
EC50 [5]: 0.008 mmol/kg

SMILES: NC(=O)C(=O)CCCCc1ccccc1
inhibition [6]: 0%

SMILES: CCCCCCCCCCCCCC(=O)C(=O)N1CCC[C@H]1CCC(=O)O
inhibition [6, 12]: 24%

SMILES: CCCCCCCCCCOC[C@H](CCC(=O)O)NC(=O)C(=O)CCCCCCCCCC
X1(50) [1]: 0.045

SMILES: CCCCCCC(=O)C(=O)NCCCC(=O)O
inhibition [7]: 0%

SMILES: CCCCCCCCCCOC[C@@H](CCC(=O)O)NC(=O)C(=O)CCCCCCCCCC
X1(50) [1]: 0.047

SMILES: CCCCCCCC/C=C\CCCCCCCCNC(=O)C(=O)CCCCC
inhibition [6]: 0%

SMILES: CCCCCCCCCCCCCC(=O)C(=O)N[C@H](CCC(=O)O)Cc1ccccc1
X1(50) [1]: 0.035

SMILES: CCCCCCCCCCC(=O)C(=O)N[C@H](CCCC)CCC(=O)O
X1(50) [1]: 0.068

SMILES: CCCCCCCC/C=C\CCCCCCCCNC(=O)C(=O)CCCCCCCCCCCCCC
inhibition [7]: 0%

SMILES: CCCCCCCCCCC(=O)C(=O)N1CCC[C@H]1CCC(=O)O
inhibition [6, 12]: 0%

SMILES: CCCCCCC(=O)C(=O)N[C@H](CCC(=O)O)Cc1ccccc1
inhibition [6, 12]: 24%

SMILES: CCCCCCCCCCCCCC(=O)C(N)=O
inhibition [6]: 0%

SMILES: CCCCCCCCCCC(=O)C(=O)N[C@@H](CCCC)CCC(=O)O
X1(50) [1]: 0.009
IC50 [2]: 7.6 µM
IC50 [3]: 5.8 µM
Analgesic activity [4]: 63%
EC50 [5]: 0.1 mmol/kg

SMILES: CCCCCCCCCCC(=O)C(=O)N[C@H](CCC(=O)O)CC(C)C
X1(50) [1]: 0.021

Further lines, with some results ahead:

X1(50) [1]: 0.01
SMILES: CCCCCCCCCCCCCC(=O)C(=O)N[C@@H](CCCC)CCC(=O)O

inhibition [6]: 0%
SMILES: CCCCCCCCCCCCCCCCNC(=O)C(=O)CC

inhibition [8]: 0%
SMILES: CCCCCCCCCCCCCCC(=O)C(=O)NCCCC(=O)OC

inhibition [8]: 22%
SMILES: CCCCCCCCCCCCCCCC(=O)NCCCC(=O)O

X1(50) [1]: 0.021
SMILES: CCCCCCCCCCCCCC(=O)C(=O)N[C@@H](C)CCC(=O)O

X1(50) [1]: 0.017
IC50 [9]: 8.6 µM
IC50 [10]: 7.8 µM
EC50 [5]: 0.01 mmol/kg
SMILES: CCCCCCCCCCCCCCC(=O)C(=O)NCCCC(=O)O
Analgesic activity [4]: 93%

inhibition [11]: 22%
SMILES: CCCCCCCCCCCCCCC(=O)C(=O)NCCCCC
